Here are results for three compounds from ChEMBL document CHEMBL5226344, “A Chemical Strategy for Intracellular Arming of an Endogenous Broad-Spectrum Antiviral Nucleotide” (J Med Chem, 2021).

Calls of active or inactive are those of the source. The rule behind the calls is not given here.

Data set [1] is described as follows: (§1) Competitive inhibition of Zika virus RNA-dependent RNA polymerase assessed as chain termination by measuring inhibition of full length RNA production in presence of 10 uM CTP by primer extension assay based PAGE analysis. In short, it runs like this: (§2)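 Purified ZIKV NS5 RdRp (1 μM), E. coli-expressed ubiquitin fusion with C-terminal His tag. Assembled 30 min at 30 °C with pGGC RNA primer, 20-nt RNA template, ATP, GTP and [α-32P]-ATP in HEPES pH 7.5 buffer with Mg2+. Started with UTP, 10 μM CTP and ddhCTP 0–5000 μM, 5 min, EDTA quench. Full-length RNA scored by denaturing 23% PAGE. IC50 from curve fits, 3 independent repeats.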

The test system of data set [2] is Zika virus. The description is as §1. In short, it runs like this: as §2
Data set [3] relates to West Nile virus. Nature of the data set: Antiviral activity against West Nile virus infected in human Huh-7 cells assessed as reduction in virus-induced cytopathic effect at 0.1 to 1 mM cells were pretreated with compound for 24 hrs followed by drug removal and subsequent viral infection for 1 hr and later incubated with compound and measured at 3 days post-infection. It is filed as functional, organism-based. The conditions noted are these: dose 0.1-1 mM, time 3.0 day. In short, it runs like this: (§3)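 Cells grown in DMEM with 2% FBS, pretreated 24 h before confluency with media containing 0, 0.1 or 1 mM compound (diluted from DMSO stocks). Media removed, WNV (2003 crow isolate) added at MOI 0.1 for 1 h, then washed 3x with HBSS. Drug-containing overlay applied, 37°C, 5% CO2, 3 days. Media harvested, titre by plaque titration, triplicate. One-way ANOVA with Dunnett's test.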

Data set [4] has as its system West Nile virus. Nature of the data set: Antiviral activity against West Nile virus infected in African green monkey Vero cells assessed as reduction in virus-induced cytopathic effect at 0.1 to 1 mM cells were pretreated with compound for 24 hrs followed by drug removal and subsequent viral infection for 1 hr and later incubated with compound and measured at 3 days post-infection. Format: functional, organism-based. The conditions noted are these: dose 0.1-1 mM, time 3.0 day. In general terms: Damage to the host cells serves as the signal in cytopathic effect assays.

The test system of data set [5] is West Nile virus. In words: Antiviral activity against West Nile virus infected in human Huh7.5 cells assessed as reduction in virus-induced cytopathic effect at 0.1 to 1 mM cells were pretreated with compound for 24 hrs followed by drug removal and subsequent viral infection for 1 hr and later incubated with compound and measured at 3 days post-infection. The conditions noted are these: dose 0.1-1 mM, time 3.0 day. It is filed as functional, organism-based. In short, it runs like this: as §3

Data set [6] has as its system Vero. Nature of the data set: Cytotoxicity against African green monkey Vero cells assessed as reduction in cell viability at 0.1 to 1 mM incubated for 2 days by Alamar Blue assay. The note with it: chlorocebus sabaeus, 48 h, 1000 µM, dose 0.1-1 mM, time 2 day. It is filed as toxicity, cell-based. In outline: (§4)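 HUH7 (2,000 cells/well) or Vero (1,500 cells/well) seeded in 10% FBS medium, 24 h; serially diluted compound added (final DMSO 0.5%); incubated 2 or 5 days; Alamar blue added 2 h before read; fluorescence minus no-cell background, normalized to DMSO control; technical triplicates, at least three biological replicates.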
On the technique in general: Alamar Blue is a resazurin reagent that responds to reducing activity.

The test system of data set [7] is Huh-7. Nature of the data set: Cytotoxicity against human Huh-7 cells assessed as reduction in cell viability at 0.1 to 1 mM incubated for 2 days by Alamar Blue assay. The note with it: huh-7, 48 h, 1000 µM, dose 0.1-1 mM, time 2 day. Format: toxicity, cell-based. In short, it runs like this:
as §4

The nature of data set [8]: Drug metabolism in human Huh-7 cells expressing HINT1 assessed as ddhCTP level at 100 uM incubated for 24 hrs measured per 5 million cells by mass spectrometry (Rvb <0.01 nmol). The conditions noted are these: huh-7, 24 h.
Data set [9] has as its system Zika virus. In words: Antiviral activity against Zika virus PRABC59 infected in African green monkey Vero cells assessed as reduction in virus-induced cytopathic effect at 0.1 to 1 mM cells were pretreated with compound for 24 hrs followed by drug removal and subsequent viral infection for 1 hr and later incubated with compound and measured at 4 days post-infection. The conditions noted are these: dose 0.1-1 mM, time 5.0 day. It is filed as functional, organism-based.

Data set [10] concerns Zika virus. Nature of the data set: Antiviral activity against Zika virus PRABC59 infected in human Huh-7 cells assessed as log reduction in plaque forming units at 0.1 mM cells were pretreated with compound for 24 hrs followed by drug removal and subsequent viral infection for 1 hr and later incubated with compound and measured at 4 days post-infection. Format: functional. The conditions noted are these: time 5 day. In short, it runs like this: (§5)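 Cells in 24-well plates (2% FBS medium) pretreated 24 h with compound in medium (0, 0.1, 1 mM), medium removed, infected at MOI 0.1 for 1 h, washed three times, overlaid with drug-containing medium; 37°C, 5% CO2 for 3 days (WNV, 2003 crow isolate) or 4 days (ZIKV PRABC59); supernatant titered by plaque assay; triplicates; one-way ANOVA with Dunnett's test.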

Data set [11] deals with Zika virus. In words: Antiviral activity against Zika virus PRABC59 infected in human Huh7.5 cells assessed as log reduction in plaque forming units at 0.1 mM cells were pretreated with compound for 24 hrs followed by drug removal and subsequent viral infection for 1 hr and later incubated with compound and measured at 4 days post-infection. It is filed as functional. Further details: dose or concentration left out as unconfirmed. The note with it: time 5 day.

The test system of data set [12] is West Nile virus. In words: Antiviral activity against West Nile virus infected in human Huh-7 cells assessed as log reduction in plaque forming units at 1 mM cells were pretreated with compound for 24 hrs followed by drug removal and subsequent viral infection for 1 hr and later incubated with compound and measured at 3 days post-infection. It is filed as functional. The conditions noted are these: time 4 day. In outline:
as §5

The subject of data set [13] is West Nile virus. Nature of the data set: Antiviral activity against West Nile virus infected in human Huh7.5 cells assessed as log reduction in plaque forming units at 1 mM cells were pretreated with compound for 24 hrs followed by drug removal and subsequent viral infection for 1 hr and later incubated with compound and measured at 3 days post-infection. The note with it: time 4 day. It is filed as functional. In short, it runs like this: as §5

Data set [14] is described as follows: Cytotoxicity against African green monkey Vero cells assessed as cell viability at 1 mM incubated for 5 days by Alamar Blue assay. It is filed as toxicity, cell-based. The note with it: chlorocebus sabaeus, time 5 day, read-out: Activity. In outline: as §4
A short description of data set [15]: Cytotoxicity against human Huh-7 cells assessed as cell viability at 1 mM incubated for 5 days by Alamar Blue assay. The conditions noted are these: time 5 day, read-out: Activity. It is filed as toxicity, cell-based. In short, it runs like this:
as §4

The nature of data set [16]: Metabolic stability of the compound in human plasma assessed as parent compound remaining at 2 uM measured upto 2 hrs by LC-MS analysis. It is filed as ADME, cell-free. In outline:
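Pooled human plasma (3 male, 3 female), pH 7.4, spiked to 2 μM final; 37°C; sampled at 0, 10, 30, 60, 120 min; quenched with MeCN:MeOH containing tolbutamide and labetalol; LC-MS peak-area ratio versus internal standards, percent remaining relative to t0; propantheline as positive control.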

The nature of data set [17]: Stability of the compound in simulated gastric fluid assessed as parent compound remaining at 200 uM measured after 6 hrs by LC-MS/MS analysis. Format: physicochemical. The conditions noted are these: read-out: Stability.
A short description of data set [18]: Apparent permeability across apical to basolateral side in human Caco-2 cells at 2 to 10 uM incubated for 2 hrs […]. It is filed as ADME, cell-based. The note with it: dose 2-10 µM. In outline:
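Caco-2 monolayers grown 21-28 days; compound at 2 or 10 μM in HBSS/10 mM HEPES pH 7.4 (DMSO <1%); 2 h at 37°C, 5% CO2; donor and receiver quantified by LC-MS against internal standard; monolayer integrity by Lucifer Yellow; Papp from receiver accumulation rate, volume, area 0.0804 cm2 and initial donor concentration.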

A short description of data set [19]: Drug metabolism in human Huh-7 cells transfected with HINT1 assessed as intracellular concentration of ddhCTP at 100 uM incubated for 24 hrs by mass spectrometry. It is filed as ADME, cell-based. The conditions noted are these: huh-7, 24 h.

As a reminder, the IC50 is the midpoint of a concentration-inhibition curve. In the case of `Nc1ccn([C@@H]2OC(COP(=O)(O)OP(=O)(O)OP(=O)(O)O)=C[C@H]2O)c(=O)n1`, in [1], the half-inhibitory concentration (IC50) is 320 µM. Moreover, in [2], the inhibition entry is “Dose-Dependent Effect”.
For `Nc1ccn([C@@H]2OC(CO)=C[C@H]2O)c(=O)n1`, the result in [3], in data set [4] and in data set [5] was inactive. In addition, the Activity result in [6] and in data set [7] was “Non-Toxic” each time. Moreover, the Drug metabolism in [8] is recorded as 0.13 nmol.
By Papp A→B is commonly meant how fast a substance crosses the layer from the apical side. Take `CC(C)OC(=O)[C@H](C)N[P@@](=O)(OCC1=C[C@@H](O)[C@H](n2ccc(N)nc2=O)O1)Oc1ccccc1`: the result in data set [9] and in [4] was inactive. For the same compound, the Activity in data set [10] is on record as greater than 1 log10PFU/ml; in data set [11], greater than 1 log10PFU/ml; in data set [12], greater than 4 log10PFU/ml; in [13], greater than 4 log10PFU/ml; in data set [6] it was “Non-Toxic”; in [7] it was “Non-Toxic”. Moreover, the viability at 120 h, 1000 µM in [14] and in [15] was greater than 60% each time. Further, the Stability in data set [16] was greater than 87%. Besides, the remaining at 6 h, 200 µM in data set [17] was 76%. Also, the Papp A→B at 2 h, up to 10 µM in [18] came to 0.03 ×10⁻⁶ cm/s. Moreover, the Drug metabolism in data set [19] is greater than 1 mM; in data set [8], 3.8 nmol.
